Measurements of several laboratories.
Lines come from different studies, so protocols differ.
Target: Serine/threonine-protein kinase Nek11 (NEK11, Homo sapiens, UniProt Q8NG66)
Residues used in one study (Q8NG66 1-645): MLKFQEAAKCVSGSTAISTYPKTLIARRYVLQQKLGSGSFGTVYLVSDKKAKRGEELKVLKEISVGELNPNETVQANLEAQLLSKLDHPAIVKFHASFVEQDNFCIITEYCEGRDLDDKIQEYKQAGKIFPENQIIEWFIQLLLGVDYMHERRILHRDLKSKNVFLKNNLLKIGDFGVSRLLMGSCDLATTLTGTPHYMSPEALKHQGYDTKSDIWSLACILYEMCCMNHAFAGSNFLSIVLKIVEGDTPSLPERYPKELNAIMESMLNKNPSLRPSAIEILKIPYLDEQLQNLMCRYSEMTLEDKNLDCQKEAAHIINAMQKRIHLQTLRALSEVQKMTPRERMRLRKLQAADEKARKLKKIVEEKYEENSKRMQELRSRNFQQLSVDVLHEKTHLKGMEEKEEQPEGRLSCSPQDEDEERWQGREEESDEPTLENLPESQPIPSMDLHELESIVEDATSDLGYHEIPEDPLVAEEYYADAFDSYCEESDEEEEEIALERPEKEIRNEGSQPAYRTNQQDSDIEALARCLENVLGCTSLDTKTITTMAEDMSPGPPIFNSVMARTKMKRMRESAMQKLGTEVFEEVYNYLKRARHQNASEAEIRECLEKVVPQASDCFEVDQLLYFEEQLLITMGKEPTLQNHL

SMILES	test	conditions	remaining binding [%]
Cc1cc(C)c(-n2ccn3nc(-c4cccnc4)cc23)cc1NC(=O)c1cc(C#N)cc(S(F)(F)(F)(F)F)c1	cell-free assay, competition with immobilised ligand	0.1 µM	86.1
Cc1cnn2ncc(-c3ccnc(N(C)C)n3)c2c1	binding	1 µM	98
COc1cnc(Nc2cccc(S(N)(=O)=O)c2)nc1N1CCN(c2ccccc2)C(=O)C1	binding, competition with immobilised ligand	1 µM	90
CS(=O)(=O)NCC[C@H](NC(=O)c1cncc2c1cnn2-c1ccc(F)cc1)c1ccnc(S(C)(=O)=O)c1	cell-free assay, competition with immobilised ligand	1 µM	100
COc1ccnn2ncc(-c3ccnc(N(C)C)n3)c12	binding	1 µM	100
O=C(c1ccc(Nc2ncc(Cl)c(-c3ccc(Cl)s3)n2)cc1)N1CCC(N2CCCC2)CC1	binding, competition with immobilised ligand	1 µM	100
C[C@@H](c1ccc(-n2cnc3c(N)ncnc32)cc1)N1CCc2nn(C)c(Cc3ccccc3)c2C1=O	binding, competition with immobilised ligand	0.1 µM	78
c1cnn2ncc(-c3ccnc(N4CCC45COC5)n3)c2c1	binding	1 µM	89
O=S(=O)(NC1CCC(c2cc(F)ccc2F)(S(=O)(=O)c2ccc(Cl)cc2)CC1)C(F)(F)F (centres unmarked)	cell-free assay, competition with immobilised ligand	1 µM	100
N[C@H]1CCN(c2nccc(-c3cnn4ncccc34)n2)C1	binding	1 µM	71
CC(=O)C1=C(C)N(c2cccc(C(F)(F)F)c2)C(=O)N[C@@H]1c1ccc(C#N)nc1	cell-free assay, competition with immobilised ligand	1 µM	100
CNC(=O)[C@@H]1CC[C@@H](n2c(-c3ccc4cnccc4c3)nc3ccc(C(=O)NCc4cccc(C(N)=O)c4)cc32)C1	binding, competition with immobilised ligand	1 µM	100
O=C(NCCCN1CCOCC1)c1ccc(Nc2ncc(Cl)c(-c3ccc(Cl)s3)n2)cc1	binding, competition with immobilised ligand	1 µM	88
Cn1nc(C(F)(F)F)cc1-c1cnc(N2CCc3cc(S(=O)(=O)Nc4c(F)cc(Cl)cc4F)cc(N4CCCC4=O)c32)nc1	cell-free assay, competition with immobilised ligand	1 µM	78
F[C@@H]1CCN(c2nccc(-c3cnn4ncccc34)n2)C1	binding	1 µM	100
O=C(NCC1CCOCC1)c1n[nH]cc1NC(=O)c1c(F)cccc1F	binding, competition with immobilised ligand	1 µM	91
C[C@@H]1CCN(c2nccc(-c3cnn4ncccc34)n2)C1	binding	1 µM	90
C=CC(=O)N1CCC(C(=O)NCC(=O)N2CCN(c3nc(-c4cnc(N)nc4C(F)F)nc(N4CCOCC4)n3)CC2)CC1	binding, competition with immobilised ligand	1 µM	69
COc1ccc2c(c1)O[C@@H](c1ccc(OC)c(OC)c1)C[C@H]2NC(=O)C1(c2ccc3c(c2)OC(F)(F)O3)CC1	cell-free assay, competition with immobilised ligand	1 µM	83
O=C(c1ccc(Nc2nccc(-c3cc4ccccc4s3)n2)cc1)N1CCC(N2CCCC2)CC1	binding, competition with immobilised ligand	1 µM	78
